Results on four compounds are retold here after ChEMBL document CHEMBL1125912, “Topically active carbonic anhydrase inhibitors. 4. [(Hydroxyalkyl)sulfonyl]benzene and [(hydroxyalkyl)sulfonyl]thiophenesulfonamides” (J Med Chem, 1991).

Data set [1] can be described thus: Dissociation constant (pKa) (determined in 30% EtOH/water). The data set is classed as physicochemical.
Data set [2] concerns Oryctolagus cuniculus. The data set is described as follows: Tested in vivo for the IOP (intraocular pressure) recovery after 50 uL dose of 2% concentration in albino rabbits. The data set is classed as functional, Eye. Put shortly:
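Conscious albino rabbits. Aqueous humor production was assessed indirectly by IOP recovery rate. A single bilateral 50-µL instillation of 2% (w/v) in 0.5% aqueous (hydroxyethyl)cellulose vehicle was given. Results are percent change from control, tested by Dunnett's two-tailed test (P<0.05).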

Data set [3] is filed under the species Oryctolagus cuniculus. The data set is described as follows: Maximum fall in IOP after 50 uL dose of 0.5% concentration in alpha-CT rabbit model. The data set is classed as functional. Put shortly:
(§1)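 Alpha-chymotrypsinized rabbit model of ocular hypertension. Single 50-µL bilateral instillation of a 0.5% (w/v) solution in 0.5% aqueous (hydroxyethyl)cellulose vehicle. Read-out is the fall in IOP.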

Data set [4] is described as follows: Partition coefficient (pH 7.4). It is filed as ADME. The settings on record: octanol/water. The gist of the method: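 1-Octanol/phosphate buffer partition at pH 7.4 and 0.1 ionic strength. The compound was equilibrated between the phases and the concentration in each phase was measured by UV spectrophotometry.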
The nature of data set [5]: Solubility (buffer pH 7.4). The note with it: read-out: S. The data set is classed as physicochemical. The gist of the method:
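Solubility in 50 mM phosphate buffer, pH 7.4.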

The next data set has as its target Carbonic anhydrase 2 (Homo sapiens, UniProt P00918). The data set is described as follows: Inhibitory activity against human carbonic anhydrase II using pH stat assay. The settings on record: read-out: I50. It is filed as functional.
Data set [6] is filed under the species Oryctolagus cuniculus. The data set is described as follows: Maximum fall in IOP after 50 microL dose of 0.5% concentration in alpha-CT rabbit model. It is filed as functional. Put shortly: as §1

SMILES strings stand for the structures. Values after ≈ are worked out from the molar mass of the structure shown.

Regarding `NS(=O)(=O)c1cc2c(s1)S(=O)(=O)CCC2O` (centres undefined), the pKa in data set [1] came to 8.2. Moreover, the Change from control with Oryctolagus cuniculus [2] is -40%. In addition, the “Max fall in IOP” value in the data set listed under Oryctolagus cuniculus [3] is reported as -6.9 mmHg.

`NS(=O)(=O)c1ccc(S(=O)(=O)CCO)cc1` showed a D in data set [4] of 0.14. The pKa in data set [1] came out at 9.38. Further, the solubility in data set [5] came to 6600 µg/mL (≈ 24.9 mM). Further, the Change from control in the data set on Oryctolagus cuniculus [2] was -41%. In addition, the “Max fall in IOP” value in the data set listed under Oryctolagus cuniculus [3] was -10.8 mmHg. The IC50 at Carbonic anhydrase 2 was 24 nM.

Regarding `CC(=O)OCCCCCc1ccc(S(N)(=O)=O)cc1`, the D in data set [4] was 73. This compound also came in with a pKa in data set [1] of 10.3. Moreover, the solubility in data set [5] worked out at 1200 µg/mL (≈ 4.21 mM). For the same compound, the Change from control in the data set on Oryctolagus cuniculus [2] is -33%. The “Max fall in IOP” value in the data set filed under Oryctolagus cuniculus [3] is given as -6.4 mmHg.

`CC(=O)OCCCc1ccc(S(N)(=O)=O)cc1` gave a D in data set [4] of 9.6. This compound also had a pKa in data set [1] of 10.2. Besides, the solubility in data set [5] is 1600 µg/mL (≈ 6.22 mM). In the data set on Oryctolagus cuniculus [2], the Change from control is listed as -18%. Moreover, the “Max fall in IOP” value in the data set listed under Oryctolagus cuniculus [6] is on record as -4.5 mmHg.
